Measurements taken from ChEMBL document CHEMBL3352608, “Medicinal chemistry optimization of antiplasmodial imidazopyridazine hits from high throughput screening of a softfocus kinase library: part 2” (J Med Chem, 2014).
In brackets after ≈: the same amount, converted by molar mass. One block for each molecule: values may come before it.

How the values were obtained:
Plasmodium berghei [1] = assay: Antimalarial activity against Plasmodium berghei ANKA infected in mouse assessed as reduction in parasitemia at 10 mg/kg/day, po qd administered for 4 days relative to control; assay type: functional; set-up: Activity: scale not given: the % may be the effect or the level left
Procedure, shortened: (§1)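 Mice (n = 3) infected with GFP-transfected P. berghei ANKA; compound in HPMC suspension vehicle given orally once daily at 4, 24, 48 and 72 h after infection. Blood collected day 4 (96 h post-infection); parasitemia by flow cytometry (detection limit 0.1%). Activity = difference in mean % parasitemia between control and treated groups, as % of control.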

[2] = Aqueous solubility of the compound at pH 2; assay type: physicochemical; settings: buffer
[3] = Selectivity index, ratio of IC50 for CHO cells to IC50 for Plasmodium falciparum; assay type: toxicity, cell-based; settings: hamster, read-out: Ratio IC50
[4] = system: CHO cells (Cricetulus griseus); assay: Selectivity index, ratio of IC50 for Chinese hamster CHO cells to IC50 for Plasmodium falciparum
Plasmodium falciparum [5] = assay: Antiplasmodial activity against Plasmodium falciparum NF54 by [3H]hypoxanthine incorporation assay; assay type: functional, organism-based
Procedure, shortened: (§2)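 Modified [3H]-hypoxanthine incorporation assay on P. falciparum asexual cultures, chloroquine and artesunate as references in every run. IC50 values are means of ≥2 independent experiments; individual values mostly within 2-fold (maximum 3-fold).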

Plasmodium berghei [6] = assay: Antimalarial activity against Plasmodium berghei ANKA infected in mouse assessed as reduction in parasitemia at 3 mg/kg/day, po qd administered for 4 days relative to control; assay type: functional; set-up: Activity: scale not given: the % may be the effect or the level left; procedure, shortened: as §1
[7] = (§3) Cmax in Sprague-Dawley rat at 3.6 mg/kg, po; assay type: ADME, organism-based; set-up: dose 3.6 mg/kg, route oral; settings: Sprague-Dawley, in vivo
Procedure, shortened: (§4)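 Adult male Sprague-Dawley rats fasted overnight; dose 3.6 mg/kg prepared fresh, dissolved in water/0.01 M HCl/propylene glycol/ethanol/Tween 80 (1:2:1:0.1:0.1), given orally (1 mL) or intravenously (350 µL). Food returned 5 h post-dose. Heparinized blood taken at set time points, plasma held at -80°C, analysed by LC/MS/MS; parameters by non-compartmental analysis.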

Plasmodium berghei [8] = assay: Antimalarial activity against Plasmodium berghei ANKA infected in mouse assessed as reduction in parasitemia at 50 mg/kg/day, po qd administered for 4 days relative to control; assay type: functional; set-up: Activity: scale not given: the % may be the effect or the level left; procedure, shortened: as §1
Rattus norvegicus [9] = assay: AUC (0 to infinity) in Sprague-Dawley rat at 3.6 mg/kg, iv; assay type: ADME, organism-based, Plasma; set-up: time infinity, dose 3.6 mg/kg, route intravenous; settings: in vivo; procedure, shortened: as §4
Rattus norvegicus [10] = assay: AUC (0 to infinity) in Sprague-Dawley rat at 3.6 mg/kg, po; assay type: ADME, organism-based, Plasma; set-up: time infinity, dose 3.6 mg/kg, route oral; settings: in vivo; procedure, shortened: as §4
CHO = assay: Cytotoxicity against CHO cells; assay type: cell-based, Cricetulus griseus; settings: chinese hamster
[11] = Volume of distribution at steady state in Sprague-Dawley rat at 3.6 mg/kg, iv; assay type: ADME, organism-based; set-up: dose 3.6 mg/kg, route intravenous; settings: in vivo, read-out: Vdss; procedure, shortened: as §4
Rattus norvegicus [12] = assay: (§5) Oral bioavailability in Sprague-Dawley rat at 3.6 mg/kg; assay type: ADME, organism-based; settings: in vivo; procedure, shortened: as §4
[13] = Plasma concentration in mouse infected with Plasmodium berghei ANKA at 50 mg/kg/day, po after 1 hr by HPLC analysis; assay type: ADME, organism-based; set-up: route oral
Procedure, shortened: (§6)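 P. berghei-infected mice dosed orally at 50 mg/kg daily for 4 days; blood sampled 1, 4 and 24 h after the first dose and analysed by HPLC for drug levels.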

[14] = Aqueous solubility of the compound at pH 6.5; assay type: physicochemical; settings: buffer
[15] = (§7) Tmax in Sprague-Dawley rat at 3.6 mg/kg, po; assay type: ADME, organism-based; set-up: dose 3.6 mg/kg, route oral; settings: Sprague-Dawley, in vivo; procedure, shortened: as §4
[16] = (§8) Apparent half life in Sprague-Dawley rat at 3.6 mg/kg, po; assay type: ADME, organism-based; set-up: dose 3.6 mg/kg, route oral; settings: Sprague-Dawley, in vivo, read-out: t1/2(app) (converted); procedure, shortened: as §4
[17] = system: CHO cells (Cricetulus griseus); assay: Cytotoxicity against Chinese hamster CHO cells
[18] = Plasma concentration in mouse infected with Plasmodium berghei ANKA at 50 mg/kg/day, po after 4 hrs by HPLC analysis; assay type: ADME, organism-based; set-up: route oral; procedure, shortened: as §6
[19] = Apparent half life in Sprague-Dawley rat at 3.6 mg/kg, iv; assay type: ADME, organism-based; set-up: dose 3.6 mg/kg, route intravenous; settings: in vivo; procedure, shortened: as §4
Plasmodium falciparum [20] = assay: Antiplasmodial activity against Plasmodium falciparum K1 by [3H]hypoxanthine incorporation assay; assay type: functional, organism-based; procedure, shortened: as §2
Rattus norvegicus [21] = assay: as §3; assay type: ADME, organism-based; set-up: dose 3.6 mg/kg, route oral; settings: in vivo; procedure, shortened: as §4
[22] = as §5; assay type: ADME, organism-based; settings: Sprague-Dawley, in vivo; procedure, shortened: as §4
Rattus norvegicus [23] = assay: as §7; assay type: ADME, organism-based; set-up: dose 3.6 mg/kg, route oral; settings: in vivo; procedure, shortened: as §4
Rattus norvegicus [24] = assay: as §8; assay type: ADME, organism-based; set-up: dose 3.6 mg/kg, route oral; settings: in vivo; procedure, shortened: as §4

- solubility [2]: 61 µM (≈ 26.7 µg/mL)
- IC50 (Plasmodium falciparum [5]): 1.1 nM
- Cmax [7]: 40 nM
- AUC (Rattus norvegicus [9]): 3.3 µM·h
- AUC (Rattus norvegicus [10]): 0.36 µM·h
- Vd [11]: 0.73 L/kg
- bioavailability (Rattus norvegicus [12]): 11%
- concentration at 1 h [13]: 80 nM
- solubility [14]: < 5 µM
- Tmax [15]: 8 h
- half-life [16]: 4.8 h
- concentration at 4 h [18]: 20 nM
- half-life [19]: 0.55 h
SMILES: C[S+]([O-])c1ccc(-c2cnc3ccc(-c4cccc(S(=O)(=O)C5CC5)c4)nn23)cc1 (centres undefined)
- Activity (Plasmodium berghei [1]): 99.6%
- MSD (Plasmodium berghei [1]): 8 days
- selectivity ratio [3]: > 1000
- selectivity ratio [4]: > 1000
- Activity (Plasmodium berghei [6]): 98%
- MSD (Plasmodium berghei [6]): 7 days
- Activity (Plasmodium berghei [8]): 99.8%
- MSD (Plasmodium berghei [8]): >30 days
- Activity (CHO): Non-toxic
- Activity [17]: Non-toxic

SMILES: CS(=O)(=O)c1ccc(-c2cnc3ccc(-c4cccc(S(=O)(=O)C5CC5)c4)nn23)cc1
- solubility [2]: 19 µM (≈ 8.62 µg/mL)
- IC50 (Plasmodium falciparum [20]): 0.53 nM
- IC50 (Plasmodium falciparum [5]): 0.88 nM
- Cmax (Rattus norvegicus [21]): 1500 nM
- AUC (Rattus norvegicus [9]): 121 µM·h
- AUC (Rattus norvegicus [10]): 27 µM·h
- Vd [11]: 2.3 L/kg
- bioavailability [22]: 24%
- solubility [14]: < 5 µM
- Tmax (Rattus norvegicus [23]): 12 h
- t1/2(app) (Rattus norvegicus [24]): 4.8 h
